# Legend:
# [1] = test system: HOP-62; experiment: Growth inhibition of human HOP-62 cells measured after 48 hrs by SRB assay; type: functional
# How it was run: (§1)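 NCI 60-line format with five concentrations (10-fold or ½-log serial dilutions) from DMSO stocks in medium with 50 μg/mL gentamicin. Cells preincubated 24 h, then exposed 48 h at 37°C, 5% CO2. Time-zero plates TCA-fixed. SRB absorbance read at 515 nm. GI50 taken from [(Ti−Tz)/(C−Tz)]×100 = 50. Out-of-range values are expressed as > or < the highest or lowest concentration tested.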
# [2] = test system: UACC-62; experiment: Growth inhibition of human UACC-62 cells measured after 48 hrs by SRB assay; type: functional
# How it was run: (§2)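 NCI 60-line SRB screen: cells seeded […], grown 24 h at 37°C, 5% CO2, then exposed 48 h to five concentrations (10-fold or ½-log dilutions from DMSO stock). Adherent cells fixed with cold TCA (final 10%), suspension cells with 80% TCA (final 16%); SRB stained, read at 515 nm. GI50 from time-zero, control and treated absorbances.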
# [3] = test system: NCI-H522; experiment: Growth inhibition of human NCI-H522 cells measured after 48 hrs by SRB assay; type: functional; how it was run: as §1
# [4] = test system: OVCAR-8; experiment: Growth inhibition of human OVCAR-8 cells measured after 48 hrs by SRB assay; type: functional; how it was run: as §1
# [5] = test system: HL-60; experiment: Induction of apoptosis in human HL-60 cells assessed as late apoptotic cells measured after 24 hrs by Annexin-V/propidium iodide staining based flow cytometry (reference value: 0.61%); type: functional
# [6] = test system: DU-145; experiment: Growth inhibition of human DU-145 cells measured after 48 hrs by SRB assay; type: functional; how it was run: as §1
# [7] = test system: Panel NCI-60 (60 carcinoma cell lines); experiment: Antiproliferative activity against human NCI-60 cells assessed as growth inhibition at 10 uM measured after 48 hrs by SRB assay relative to control; type: functional; details: read-out: GI
# How it was run: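 NCI screen: cells seeded at […] per well and preincubated 24 h (37°C, 5% CO2). Compound stocks in DMSO, tested at a single 10 μM. Exposure 48 h. Adherent cells fixed with cold TCA (10% final), suspension cells with 16% TCA. SRB stain read at 515 nm. Percent growth inhibition reported against time-zero and untreated controls.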
# [8] = test system: HL-60; experiment: Induction of apoptosis in human HL-60 cells assessed as increase in total apoptotic cells measured after 24 hrs by Annexin-V/propidium iodide staining based flow cytometry relative to control; type: functional
# [9] = test system: SK-MEL-2; experiment: Growth inhibition of human SK-MEL-2 cells measured after 48 hrs by SRB assay; type: functional; how it was run: as §2
# [10] = test system: NCI-H460; experiment: Growth inhibition of human NCI-H460 cells measured after 48 hrs by SRB assay; type: functional; how it was run: as §1
# [11] = test system: MOLT-4; experiment: Growth inhibition of human MOLT-4 cells measured after 48 hrs by SRB assay; type: functional; how it was run: as §1
# [12] = Cytotoxicity against human PCS-800-017 cells assessed as reduction in cell viability measured after 24 hrs by MTT assay; type: toxicity, cell-based
# How it was run: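 MTT viability with 24 h incubation in 96-well plates. Five semi-log concentrations from 0.01 to 100 μM. Formazan absorbance read at 570 nm, with 690 nm background subtracted. Run in triplicate. IC50 obtained by sigmoidal dose-response fitting. Cells are leukemia HL-60(TB) and normal lymphocytes (PCS-800-017).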
# [13] = test system: CAKI-1; experiment: Growth inhibition of human CAKI-1 cells measured after 48 hrs by SRB assay; type: functional; how it was run: as §1
# [14] = test system: UO-31; experiment: Growth inhibition of human UO-31 cells measured after 48 hrs by SRB assay; type: functional; details: for CC50: read-out: LC50 (the source's name); how it was run: as §2
# [15] = test system: U-251; experiment: Growth inhibition of human U-251 cells measured after 48 hrs by SRB assay; type: functional; how it was run: as §2
# [16] = test system: T47D; experiment: Growth inhibition of human T47D cells measured after 48 hrs by SRB assay; type: functional; how it was run: as §2
# [17] = test system: IGROV-1; experiment: Growth inhibition of human IGROV-1 cells measured after 48 hrs by SRB assay; type: functional; how it was run: as §1
# [18] = test system: HL-60; experiment: Induction of apoptosis in human HL-60 cells assessed as early apoptotic cells measured after 24 hrs by Annexin-V/propidium iodide staining based flow cytometry (reference value: 0.61%); type: functional
# [19] = test system: HT-29; experiment: Growth inhibition of human HT-29 cells measured after 48 hrs by SRB assay; type: functional; how it was run: as §1
# [20] = test system: HL-60; experiment: Induction of apoptosis in human HL-60 cells assessed as necrotic cells measured after 24 hrs by Annexin-V/propidium iodide staining based flow cytometry (reference value: 0.61%); type: functional
# [21] = test system: HL-60; experiment: Growth inhibition of human HL-60 cells measured after 48 hrs by SRB assay; type: functional; details: for CC50: read-out: LC50 (the source's name); how it was run: as §1
# [22] = test system: TK-10; experiment: Growth inhibition of human TK-10 cells measured after 48 hrs by SRB assay; type: functional; how it was run: as §2
# [23] = test system: SN12C; experiment: Growth inhibition of human SN12C cells measured after 48 hrs by SRB assay; type: functional; how it was run: as §2
# [24] = test system: NCI/ADR-RES; experiment: Growth inhibition of human NCI/ADR-RES cells measured after 48 hrs by SRB assay; type: functional; how it was run: as §1
# [25] = test system: SNB-19; experiment: Growth inhibition of human SNB-19 cells measured after 48 hrs by SRB assay; type: functional; how it was run: as §2
# [26] = test system: SK-MEL-28; experiment: Growth inhibition of human SK-MEL-28 cells measured after 48 hrs by SRB assay; type: functional; how it was run: as §2
# [27] = test system: MDA-MB-468; experiment: Growth inhibition of human MDA-MB-468 cells measured after 48 hrs by SRB assay; type: functional; how it was run: as §1
# [28] = test system: KM12; experiment: Growth inhibition of human KM12 cells measured after 48 hrs by SRB assay; type: functional; how it was run: as §1
# [29] = test system: EKVX; experiment: Growth inhibition of human EKVX cells measured after 48 hrs by SRB assay; type: functional; how it was run: as §1
# [30] = test system: Hs-578T; experiment: Growth inhibition of human Hs-578T cells measured after 48 hrs by SRB assay; type: functional; details: for CC50: read-out: LC50 (the source's name); how it was run: as §1
# [31] = test system: A549; experiment: Growth inhibition of human A549 cells measured after 48 hrs by SRB assay; type: functional; how it was run: as §1
# [32] = test system: MDA-MB-231; experiment: Growth inhibition of human MDA-MB-231 cells measured after 48 hrs by SRB assay; type: functional; how it was run: as §1
# [33] = test system: OVCAR-3; experiment: Growth inhibition of human OVCAR-3 cells measured after 48 hrs by SRB assay; type: functional; how it was run: as §1
smiles,measurement,setting,value
CCOc1cc(/C=N/Nc2nc(-c3cccc([N+](=O)[O-])c3)cs2)ccc1O,GI50,[1],2.51 µM
same,TGI,[1],6.92 µM
same,GI50,[2],2.39 µM
same,TGI,[2],6.56 µM
same,GI50,[3],1.85 µM
same,TGI,[3],4.21 µM
same,GI50,[4],2.84 µM
same,TGI,[4],9.63 µM
same,Activity,[5],16.27%
same,GI50,[6],3.43 µM
same,TGI,[6],11.6 µM
same,inhibition of growth at 10 µM,[7],112%
same,fold change (FC),[8],23.07
same,GI50,[9],2.48 µM
same,TGI,[9],6.75 µM
same,GI50,[10],2.4 µM
same,TGI,[10],5.81 µM
same,GI50,[11],1.74 µM
same,TGI,[11],5.94 µM
same,IC50 at 24 h,[12],28.6 µM
same,GI50,[13],2.18 µM
same,TGI,[13],6.88 µM
same,GI50,[14],2.29 µM
same,TGI,[14],8.85 µM
same,CC50,[14],> 100 µM
same,GI50,[15],3.08 µM
same,TGI,[15],14.1 µM
same,GI50,[16],3.69 µM
same,TGI,[16],16.3 µM
same,GI50,[17],2.46 µM
same,TGI,[17],7.23 µM
same,Activity,[18],31.19%
same,GI50,[19],33.7 µM
same,TGI,[19],> 100 µM
same,Activity,[20],4.93%
same,GI50,[21],2.32 µM
same,TGI,[21],7.84 µM
same,CC50,[21],> 100 µM
same,GI50,[22],4.42 µM
same,TGI,[22],16.1 µM
same,GI50,[23],2.41 µM
same,TGI,[23],9.9 µM
same,GI50,[24],2.72 µM
same,TGI,[24],8.59 µM
same,GI50,[25],3.35 µM
same,TGI,[25],20.8 µM
same,GI50,[26],2.27 µM
same,TGI,[26],5.97 µM
same,GI50,[27],2.17 µM
same,TGI,[27],4.61 µM
same,GI50,[28],1.94 µM
same,TGI,[28],3.63 µM
same,GI50,[29],3.17 µM
same,TGI,[29],16.4 µM
same,GI50,[30],3.38 µM
same,TGI,[30],39.2 µM
same,CC50,[30],> 100 µM
same,GI50,[31],3.45 µM
same,TGI,[31],14.1 µM
same,GI50,[32],1.78 µM
same,TGI,[32],3.88 µM
same,GI50,[33],2.31 µM
same,TGI,[33],4.43 µM
O=[N+]([O-])c1cc(/C=N/Nc2nc(-c3ccc(Cl)cc3)cs2)ccc1Cl,GI50,[1],8.87 µM
same,TGI,[1],22.4 µM
same,GI50,[2],11.1 µM
same,TGI,[2],26 µM
same,GI50,[3],9.45 µM
same,TGI,[3],67.6 µM
same,GI50,[4],14.9 µM
same,TGI,[4],54.1 µM
same,Activity,[5],17.92%
same,GI50,[6],1.63 µM
same,TGI,[6],3.07 µM
same,inhibition of growth at 10 µM,[7],66%
same,fold change (FC),[8],19.9
same,GI50,[9],24 µM
same,TGI,[9],81.5 µM
same,GI50,[10],13.6 µM
same,TGI,[10],26.5 µM
same,GI50,[11],3.43 µM
same,TGI,[11],24.1 µM
same,IC50 at 24 h,[12],22.7 µM
same,GI50,[13],14.6 µM
same,TGI,[13],32.1 µM
same,GI50,[14],8.46 µM
same,TGI,[14],20.7 µM
same,CC50,[14],45.5 µM
same,GI50,[15],4.37 µM
same,TGI,[15],17 µM
same,GI50,[16],1.8 µM
same,TGI,[16],3.81 µM
same,GI50,[17],13.6 µM
same,TGI,[17],37.4 µM
same,Activity,[18],23.62%
same,GI50,[19],3.6 µM
same,TGI,[19],15.4 µM
same,Activity,[20],3.64%
same,GI50,[21],2.29 µM
same,TGI,[21],7.43 µM
same,CC50,[21],> 100 µM
same,GI50,[22],28.1 µM
same,TGI,[22],84 µM
same,GI50,[23],15.1 µM
same,TGI,[23],61.5 µM
same,GI50,[24],16.8 µM
same,TGI,[24],41.5 µM
same,GI50,[25],10.5 µM
same,TGI,[25],24.2 µM
same,GI50,[26],17.2 µM
same,TGI,[26],46.4 µM
same,GI50,[27],1.54 µM
same,TGI,[27],3.01 µM
same,GI50,[28],1.88 µM
same,TGI,[28],3.58 µM
same,GI50,[29],10.3 µM
same,TGI,[29],22.9 µM
same,GI50,[30],2.36 µM
same,TGI,[30],6.14 µM
same,CC50,[30],> 100 µM
same,GI50,[31],78.4 µM
same,TGI,[31],> 100 µM
same,GI50,[32],17.4 µM
same,TGI,[32],42.6 µM
same,GI50,[33],1.73 µM
same,TGI,[33],3.13 µM
